This is an account of results in ChEMBL document CHEMBL4325891 (Eur J Med Chem, 2019).

Structures are written as SMILES. Active and inactive are the calls of the source. The calls are words filed in the database; no cut-off is given here. Where a SMILES comes first, the peptide text is derived from it. The star is where a group is joined. Doxorubicin(Traut) = COc1cccc2c1C(=O)c1c(O)c3c(c(O)c1C2=O)C[C@@](O)(C(=O)CO)C[C@@H]3O[C@H]1C[C@H](NC(=N)CCCS*)[C@H](O)[C@H](C)O1; βAla = NCCC(=O)O

In series [1] the test system is HT-1080. Nature of the series: Inhibition of cell proliferation in human HT1080 cells at 5 uM after 24 hrs by MTT or MTS assay relative to control. Format: functional. As to conditions: for inhibition at 5 µM: HT-1080, 24 h. The procedure, abridged: (§1)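 Seeding was 5000 cells/well for HEK-293, SKOV-3 and HT-1080, and 50,000 for CCRF-CEM, 24 h before dosing. CCRF-CEM was grown in RPMI and the others in EMEM with 10% FBS. Compounds were given at 5 μM for 24 or 72 h at 37 °C, with water/0.025% DMSO as negative control. Adherent lines received fresh medium before adding MTT (595 nm) or MTS (490 nm). Background-corrected OD is expressed as percent of control; triplicate runs.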

Series [2] concerns CCRF-CEM. The series can be described thus: Inhibition of cell proliferation in human CCRF-CEM cells at 5 uM after 72 hrs by MTT or MTS assay relative to control. Type of series: functional. The procedure, abridged:
as §1
Background: Tetrazolium dyes change colour on reduction, which living cells bring about.

Series [3] has as its system CCRF-CEM. Nature of the series: Inhibition of cell proliferation in human CCRF-CEM cells at 5 uM after 24 hrs by MTT or MTS assay relative to control. Type of series: functional. Put shortly: as §1
Series [4] can be described thus: Drug uptake in human MCF7 cells nucleus at 5 uM after 1 to 24 hrs by DAPI staining based fluorescence microscopic method. Type of series: ADME, subcellular. The settings on record: mcf7, 5 µM. The procedure, abridged: (§2)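 1×10^4 cells per chamber were allowed to attach and then cultured overnight. Compounds were added at 5 μM final in fresh medium for 1 h or 24 h, with untreated cells as control. Cells were then washed with DPBS and fixed in 4% paraformaldehyde for 30 min.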

Series [5] can be described thus: Inhibition of cell proliferation in HEK293 cells at 5 uM after 24 hrs by MTT or MTS assay relative to control. Format: cell-based. The settings on record: human.
Series [6] has as its system HT-1080. Nature of the series: Inhibition of cell proliferation in human HT1080 cells at 5 uM after 72 hrs by MTT or MTS assay relative to control. Format: functional. The settings on record: for inhibition at 5 µM: HT-1080, 72 h.
The nature of series [7]: Inhibition of cell proliferation in HEK293 cells at 5 uM after 72 hrs by MTT or MTS assay relative to control. Format: cell-based. The settings on record: human. The procedure, abridged: as §1
The test system of series [8] is SK-OV-3. Nature of the series: Inhibition of cell proliferation in human SKOV3 cells at 5 uM after 72 hrs by MTT or MTS assay relative to control. Format: functional. As to conditions: SK-OV-3, 72 h.
Series [9] can be described thus: Drug uptake in human SKOV3 cells nucleus at 5 uM after 1 to 24 hrs by DAPI staining based fluorescence microscopic method. Type of series: ADME, subcellular. The settings on record: sk-ov-3, 5 µM. The procedure, abridged: as §2
The nature of series [10]: Drug uptake in human HT1080 cells nucleus at 5 uM after 1 to 24 hrs by DAPI staining based fluorescence microscopic method. The settings on record: ht-1080, 5 µM. Format: ADME, subcellular. Put shortly: as §2
Series [11] is described as follows: Drug uptake in human MDA-MB-468 cells nucleus at 5 uM after 1 to 24 hrs by DAPI staining based fluorescence microscopic method. Type of series: ADME, subcellular. As to conditions: mda-mb-468, 5 µM. Put shortly: as §2
The test system of series [12] is C2C12. The series can be described thus: Induction of FeCl2-mediated ROS generation in mouse C2C12 cells at 0.5 uM after 72 hrs by H2DCFDA staining based flow cytometry relative to control. Type of series: cell-based. As to conditions: c2c12, 72 h. The procedure, abridged: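 C2C12 cells were seeded in DMEM with 10% FBS and cultured 24 h. They were then incubated 72 h in serum-free DMEM with 10 μM Fe²⁺ (FeCl₂), with or without compound at 0.5 μM. Cells were harvested and stained with 10 μM H₂DCFDA in HBSS for 30 min at 37 °C before flow cytometry. The mean signal of 5000 cells is expressed as fold of control; experiments were done twice.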
A general note: In flow cytometry, cells or beads pass a laser one at a time.

Series [13] can be described thus: Drug uptake in human HT1080 cells at 5 uM after 3 hrs by flow cytometry. As to conditions: ht-1080, 3 h. Format: ADME, cell-based. The procedure, abridged: (§3)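 Adherent cells were plated at 5×10^4 per well in serum-free medium and left overnight, then exposed to 5 μM compound for 3 h at 37 °C, with untreated cells as control. Cells were washed with DPBS, trypsinised for 5 min and washed twice. Flow cytometry read the Texas Red channel, giving the mean fluorescence of 10,000 cells, in triplicate.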

Series [14] has as its system C2C12. Nature of the series: Induction of ROS generation in mouse C2C12 cells at 0.5 uM after 72 hrs by H2DCFDA staining based flow cytometry relative to control. The settings on record: c2c12, 72 h. Type of series: cell-based.
Series [15] in a line: Cytotoxicity against mouse C2C12 cells assessed as cell viability at 5 uM after 72 hrs by MTT assay relative to control. Format: cell-based. The settings on record: read-out: Activity. The procedure, abridged: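 C2C12 mouse myoblasts grown in DMEM with 10% FBS, seeded at 10,000 cells/well 24 h before dosing. Compound exposure for 72 h at 37 °C, then MTT read-out. Viability expressed relative to untreated control, set at 100%. Run in triplicate.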

The nature of series [16]: Drug uptake in human SKOV3 cells at 5 uM after 3 hrs by flow cytometry. Type of series: ADME, cell-based. As to conditions: sk-ov-3, 3 h. The procedure, abridged:
as §3

Series [17] has as its system SK-OV-3. The series can be described thus: Inhibition of cell proliferation in human SKOV3 cells at 5 uM after 24 hrs by MTT or MTS assay relative to control. Type of series: functional. As to conditions: SK-OV-3, 24 h.
A short description of series [18]: Drug uptake in human SKOV3 cells at 50 uM after 3 hrs by flow cytometry. Type of series: ADME, cell-based. As to conditions: sk-ov-3, 3 h.
A short description of series [19]: Drug uptake in human HT1080 cells at 50 uM after 3 hrs by flow cytometry. Type of series: ADME, cell-based. The settings on record: ht-1080, 3 h.
Series [20] in a line: Drug uptake in HEK293 cells at 50 uM after 3 hrs by flow cytometry. As to conditions: human, hek293, 3 h. Type of series: ADME, cell-based.
A short description of series [21]: Drug uptake in human CCRF-CEM cells at 50 uM after 3 hrs by flow cytometry. Format: ADME, cell-based.

By inhibition is commonly meant how much of the control response was suppressed.

As to `N=C(N)NCCC[C@@H]1NC(=O)[C@H](CS)NC(=O)[C@H](CCCNC(=N)N)NC(=O)[C@H](Cc2c[nH]c3ccccc23)NC(=O)[C@H](CCCNC(=N)N)NC(=O)[C@H](Cc2c[nH]c3ccccc23)NC(=O)[C@H](CCCCNC(=O)CCN)NC(=O)[C@H](Cc2c[nH]c3ccccc23)NC(=O)[C@H](CCCNC(=N)N)NC(=O)[C@H](Cc2c[nH]c3ccccc23)NC1=O` (cyclo(CRWRWK(βAla)WRWR)), the inhibition entry in series [1], in [2] and in series [3] was “inactive” throughout.

Consider `COc1cccc2c1C(=O)c1c(O)c3c(c(O)c1C2=O)C[C@@](O)(C(=O)CO)C[C@@H]3O[C@H]1C[C@H](NC(=N)CCCS)[C@H](O)[C@H](C)O1`, for which the inhibition at 5 µM is 62% in [1]; 73% in series [2]; 68% in [6]; 42% in series [8]; 48% in series [3]. Further, the Drug uptake entry in [4], in [9], in series [10] and in [11] was “Active” each time. Also, the inhibition at 24 h, 5 µM in series [5] was determined as 61%. The compound further returned an inhibition at 72 h, 5 µM in series [7] of 64%.

Turning to `COc1cccc2c1C(=O)c1c(O)c3c(c(O)c1C2=O)C[C@@](O)(C(=O)CO)C[C@@H]3O[C@H]1C[C@H](N)[C@H](O)[C@H](C)O1` [DOXORUBICIN], the inhibition at 5 µM in series [1] was 66%; in series [2], 69%; in series [8], 51%; in series [3], 45%; in series [17], 66 to 76%. Further, the Drug uptake result in series [4], in [9], in [13], in series [10], in [16] and in series [11] was “Active” in each case. For the same compound, the “fold change (FC)” value in series [12] is 3.48; in series [14] it was 1.09. Besides, the inhibition at 24 h, 5 µM in series [5] came out at 57%. In [6], the inhibition result was “inactive”. Further, in series [15], the viability at 72 h, 5 µM was 28.6%.

In the case of `COc1cccc2c1C(=O)c1c(O)c3c(c(O)c1C2=O)C[C@@](O)(C(=O)CO)C[C@@H]3O[C@H]1C[C@H](NC(=N)CCCSSC[C@@H]2NC(=O)[C@H](CCCNC(=N)N)NC(=O)[C@H](Cc3c[nH]c4ccccc34)NC(=O)[C@H](CCCNC(=N)N)NC(=O)[C@H](Cc3c[nH]c4ccccc34)NC(=O)[C@H](CCCCNC(=O)CCN)NC(=O)[C@H](Cc3c[nH]c4ccccc34)NC(=O)[C@H](CCCNC(=N)N)NC(=O)[C@H](Cc3c[nH]c4ccccc34)NC(=O)[C@H](CCCNC(=N)N)NC2=O)[C@H](O)[C@H](C)O1` (cyclo(C(Doxorubicin(Traut))RWRWK(βAla)WRWR)), the Drug uptake entry in series [18], in [4], in series [9], in [10], in series [19] and in [11] was “Active” in each case. Further, the Activity result in [12] is reported as “Non-Toxic”. The “fold change (FC)” value in series [14] is recorded as 1.05. The viability at 72 h, 5 µM in series [15] turned out to be 71%.

Turning to `COc1cccc2c1C(=O)c1c(O)c3c(c(O)c1C2=O)C[C@@](O)(C(=O)CO)C[C@@H]3O[C@H]1C[C@H](NC(=N)CCCSSc2ccccn2)[C@H](O)[C@H](C)O1`, the inhibition at 5 µM in [1] was 80%; in series [2] it was 73%; in series [6], 68%; in [8] it was 39%; in [3], 46%; in series [17], 72%. The Drug uptake entry in series [4], in series [20], in series [21], in [9], in series [10] and in series [19] was “Active” throughout. For the same compound, the Drug uptake result in series [11] is reported as “Active”. For the same compound, the inhibition at 24 h, 5 µM in [5] was found to be 66%. For the same compound, the inhibition at 72 h, 5 µM in series [7] amounted to 60%.
